Screening data deposited in PubChem by several laboratories.
Rows were chosen to be rich in hits. Some 4.9% of all compounds tested hit in one or more screens of this group.
STAT3 blocker: reduces IL-6 driven STAT3 reporter signal; 190,000 compounds, 0.89% hits; inhibition, % at 5.5 µM; U3A cells, IL-6 STAT3-luciferase reporter, luminescence; host cell line lacks STAT1;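 active means inhibition above the mean inhibition across all screened compounds plus 3 SD, cut at about 44% in these data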;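 further: 0% = DMSO only wells and 100% = 100 µM nifuroxazide control wells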
STAT1 inh-1: STAT1 signaling inhibition; AID 920; inhibition, % at 5.5 µM; 200,000 compounds, 0.35% hits; NIH 3T3 STAT1-luciferase reporter, IFN-gamma, luminescence;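 active means inhibition above a set limit, the mean inhibition across all tested compounds plus 3 SD, cut at about 34% in these data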;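 further: 0% = IFN-gamma with DMSO and 100% = IFN-gamma with 300 µM nifuroxazide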
STAT3 act-1: increases IL-6 driven STAT3 reporter signal; U3A cells, IL-6 STAT3-luciferase reporter, luminescence; 100% = signal with IL-6 EC80 alone; activation (% of control), % at 5.6 µM; 190,000 compounds, 0.91% hits;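 active means activation above the screen-wide mean of compound activation plus 3 SD, cut at about 130% in these data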;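 further: 0% = background luminescence of wells with medium and substrate only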
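Detection: reporter luminescence signal / Assay system: STAT1-lacking human U3A cells, STAT3 luciferase reporter / Incubation: compound pre-incubation 1 h before IL-6, then 6 h stimulation at 37 °C / Control set: IL-6-only high control / Read-out: % activation relative to IL-6 control / Probe or stimulus: Interleukin-6, 33 ng/mL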
APP 5'UTR act: activates APP 5'UTR luciferase reporter; SH-SY5Y APP 5'UTR luciferase reporter, luminescence; zero percent = DMSO vehicle wells; activation, % at 2 µM; 190,000 compounds, 1% hits; AID 1276;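 active means activation above a set limit, based on mean plus 3 SD of controls, cut at about 140% in these data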
STAT1 act-1: increases IFN-gamma driven STAT1 reporter signal; NIH 3T3 STAT1-luciferase reporter, luminescence; 100% = IFN-gamma alone, no compound; activation (% of control), % at 5.5 µM; AID 932; 200,000 compounds, 2.6% hits;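 active means activation above the screen-wide mean activation plus 3 SD, cut at about 130% in these data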;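 further: raw ratio to IFN-gamma control signal so 100% means no change and 0% no light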
NF-kB neuron act: raises NF-kB expression in human neuronal cells; NF-kB reporter expression; active compounds read high; fold change at 12.5 µM; 190,000 compounds, 1.6% hits; AID 1239; in the data active means fold change above about 3.3
STAT3 act-2: STAT3 activation, confirmation assay; U3A STAT3-luciferase reporter, IL-6 potentiation, luminescence; U3A cells lack STAT1; 100 means same as IL-6 alone; 1,200 compounds, 64% hits; shares compounds with STAT3 act-1; potentiation (% of control), % at 5.7 µM;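 active means percent activation of the STAT3 luciferase reporter above a set limit taken from the earlier primary screen, cut at about 130% in these data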;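 further: 0% = background signal of medium plus substrate and 100% = median of IL-6 with DMSO wells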
NFkB act STAT3ct: counter-screen for STAT3 activators: NF-kappaB activation. shares compounds with STAT3 act-1. human cells, NF-kappaB reporter activation. activation (% of control), % at 5.7 µM. 1,200 compounds, 11% hits; in the data active means activation above about 120%;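 further: reporter induced by TNF-alpha stimulation; 100% = median of stimulated DMSO wells and 0% = no signal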
STAT1 act-2: counter-screen for STAT3 activators: STAT1 activation. shares compounds with STAT3 act-1. NIH 3T3 STAT1-luciferase reporter, IFN-gamma, luminescence. activation (% of control), % at 5.7 µM. 1,200 compounds, 13% hits. AID 1318;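 active means activation above the solvent-only control well mean plus 3 SD, set per screening run, cut at about 120% in these data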;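 further: 100% = IFN-gamma with DMSO median signal so 100% means no change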
STAT1 inh-2: STAT1 inhibition, confirmation assay | shares compounds with STAT1 inh-1 | NIH 3T3 STAT1-luciferase reporter, IFN-gamma, luminescence | inhibition, % at 5.5 µM | 200 compounds, 55% hits | AID 1263;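 active means triplicate mean inhibition exceeding the hit cutoff computed for the primary STAT1 screen, cut at about 35% in these data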;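 further: 0% = DMSO with IFN-gamma and 100% = 300 µM nifuroxazide with IFN-gamma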
NFkB inh STAT1ct: inhibits NF-kappaB, counter-screen to STAT1 inhibitors. shares compounds with STAT1 inh-1. HEK293T NF-kB luciferase reporter, TNF-alpha induced, luminescence. inhibition, % at 5.7 µM. 200 compounds, 30% hits. AID 1303;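 active means inhibition above the mean of solvent-only control wells plus 3 SD of those wells, cut at about 15% in these data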;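 further: 0% = DMSO with TNF-alpha and 100% = MG-132 control with TNF-alpha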
STAT3 inh STAT1c: inhibits STAT3, counter-screen to STAT1 inhibitors. shares compounds with STAT1 inh-1. U3A cells, IL-6 STAT3 luciferase reporter, luminescence; cells lacking STAT1. inhibition, % at 5.7 µM. 200 compounds, 20% hits;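 active means inhibition above the mean of solvent-only control wells plus 3 SD, set per campaign, cut at about 25% in these data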;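 further: 0% = IL-6 plus DMSO and 100% = IL-6 plus nifuroxazide control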
STAT1 activ conf: confirmation of STAT1 signaling activators; shares compounds with STAT1 act-1; NIH 3T3 STAT1-luciferase reporter, IFN-gamma potentiation, luminescence; 100% = IFN-gamma EC80 alone, no compound; activation (% of control), % at 5.7 µM; 1,200 compounds, 97% hits; AID 1262;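 active means activation above a set limit carried over from the earlier primary STAT1 screen, cut at about 140% in these data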;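 further: simple ratio to median IFN-gamma plus DMSO wells so 0% means no light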
NFkB act STAT1ct: NF-kappaB activation in STAT1 activator counter-screen; shares compounds with STAT1 act-1; HEK293T NF-kB luciferase reporter, TNF-alpha stimulated, luminescence; 100% = TNF-alpha with vehicle only; 1,200 compounds, 43% hits; AID 1306; activation (% of control), % at 5.7 µM;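 active means activation above the mean of solvent-only control wells plus 3 SD, set per campaign, cut at about 130% in these data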;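 further: TNF-alpha given at a submaximal dose yielding about 80% of full reporter signal; values are well signal over median control so 100% means no change and 0% no light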
STAT3 act 2: counter-screen for STAT1 activators: human STAT3 activation; shares compounds with STAT1 act-1; U3A cells STAT3-luciferase reporter, IL-6, luminescence; cells lack STAT1; 100 = IL-6 alone, no compound effect; activation (% of control), % at 5.7 µM; 1,200 compounds, 46% hits;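 active means activation above the solvent-only control well mean plus 3 SD, set per plate batch, cut at about 110% in these data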;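 further: 0% = no luminescence and 100% = median IL-6 plus DMSO wells; higher means more STAT3 reporter activation so hits are non-selective activators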
* marks the source's active call; other numbers are inactive results; x = not tested or not shown.

SMILES	STAT3 blocker	STAT1 inh-1	STAT3 act-1	APP 5'UTR act	STAT1 act-1	NF-kB neuron act	STAT1 activ conf	NFkB act STAT1ct	STAT3 act 2	others
Cc1cc(C)cc(N2C(=O)NC(=O)/C(=C\c3cccn3-c3ccc(Cl)cc3)C2=O)c1	-4.3	38.2*	110.5	0.7	65.5	1.1	x	x	x	STAT1 inh-2=23.4;NFkB inh STAT1ct=-38.7;STAT3 inh STAT1c=-21.2
C=CCN1C(=O)/C(=C\c2ccc(N3CCOCC3)o2)C(=O)NC1=S	21.8	5.0	84.5	-1.9	95.6	1.26	x	x	x
CN(C)c1ccc(C(=O)c2ccc(N(C)C)cc2)cc1	-17.1	-35.8	114.4	x	134.3*	2.62	x	x	x
CCCn1c(C)cc(C=O)c1C	4.2	-4.0	101.2	17.2	103.4	1.11	x	x	x
COc1ccc(-c2cc(=Nc3ccccc3)c3cc(C)ccc3o2)cc1	20.4	-72.1	85.2	134.2	165.1*	8.59*	143.4*	131.5	97.0
Cc1ccc(-c2nc(N(C)C3CCN(C)CC3)c3ccccc3n2)cc1	-76.0	1.2	172.2*	0.6	98.9	0.97	x	x	x	STAT3 act-2=154.5*;NFkB act STAT3ct=98.6;STAT1 act-2=97.2
CCCCn1c(=O)c(C(=O)Nc2ccccc2S(N)(=O)=O)c(O)c2ccccc21	-7.2	-9.2	109.7	12.1	110.0	1.46	x	x	x
COC(=O)c1cc(C(O)(C(=O)OC)C(F)(F)F)c(/N=C/N(C)C)s1 (stereo unspecified)	5.4	-5.4	100.0	4.1	104.9	1.26	x	x	x
CC(C)[C@H]1C(=O)O[C@H](C(C)C)C(=O)N(C)[C@@H](C(C)C)C(=O)O[C@H](C(C)C)C(=O)N(C)[C@@H](C(C)C)C(=O)O[C@H](C(C)C)C(=O)N1C	x	46.8*	x	-4.8	56.4	0.63	x	x	x	STAT1 inh-2=27.9;NFkB inh STAT1ct=4.2;STAT3 inh STAT1c=17.2
O=C(c1cc2c(s1)-c1ccccc1OC2)N1CCC2(CC1)OCCO2	3.4	-63.6	99.5	142.4*	158.2*	3.85*	195.6*	133.8*	118.8*
C[C@@H]1C(=O)O[C@@H]2[C@H](O)C34[C@@H]5OC(=O)C3(O[C@H]3OC(=O)[C@H](O)C34[C@H](C(C)(C)C)[C@H]5O)[C@@]12O (stereo partly specified)	5.4	-0.4	93.1	3.6	100.4	1.04	x	x	x
C=CCn1c(O)c(/C=C2/C=CC=N2)c(=O)[nH]c1=O	2.4	-6.2	94.5	7.0	105.6	0.64	x	x	x
O=C1CN(C(=O)COC(=O)Cc2ccccc2)c2ccccc2N1	-6.1	-3.5	106.9	24.9	102.7	1.24	x	x	x
COc1ccc(-c2cc(=NCCC(=O)O)c3cc(C)ccc3o2)cc1	8.5	-58.8	94.2	144.8*	153.4*	3.7*	154.0*	131.3	102.7
COc1cc(C=C2C(=O)NC(=O)NC2=O)ccc1OCc1ccc([N+](=O)[O-])cc1	3.1	-56.6	99.4	1.7	152.0*	3.42*	174.6*	136.2*	121.5*
CN(C)CC1CSCCC1(O)c1ccc(C(F)(F)F)cc1 (stereo unspecified)	1.7	-5.5	97.8	-7.9	104.9	0.86	x	x	x
